Laboratory results published in ChEMBL document CHEMBL1133621, “Synthesis, characterization, and cytotoxicity of trifunctional dinuclear platinum complexes: comparison of effects of geometry and polyfunctionality on biological activity” (J Med Chem, 2000).
Where “and” joins values, the source holds several entries; their conditions need not be identical. Equal entries are not always repeated.

How the values were obtained:
Format in all cases: functional, cell-based
[1] = system: SK-OV-3; test: Cytotoxic activity in a panel of Human ovarian tumor SKOV-3 cell line after 96h of drug exposure
How it was run: (§1)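 SRB growth-inhibition assay. Cells were seeded at (3-8) × 10^3 per well and left to attach overnight. Platinum agents were added after serial dilution, in quadruplicate wells, with continuous 96 h exposure. Growth in treated and control wells was quantified by staining with 0.4% SRB dissolved in 1% acetic acid.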

[2] = system: 41M; test: Cytotoxic activity in a panel of Human ovarian tumor 41M cell line after 96h of drug exposure; how it was run: as §1
[3] = system: A2780; test: Cytotoxic activity in a panel of Human ovarian tumor A2780/CDDP cell line after 96h of drug exposure; how it was run: as §1
[4] = system: CH1; test: Cytotoxic activity in a panel of Human ovarian tumor CH1 cell line after 96h of drug exposure; how it was run: as §1
[5] = system: CH1; test: Cytotoxic activity in a panel of Human ovarian tumor CH1/CDDP cell line after 96h of drug exposure; how it was run: as §1
[6] = system: 41M; test: Cytotoxic activity in a panel of Human ovarian tumor 41M/CDDP cell line after 96h of drug exposure; how it was run: as §1
[7] = system: HX62 cell line; test: Cytotoxic activity in a panel of Human ovarian tumor HX/62 cell line after 96h of drug exposure; how it was run: as §1
[8] = system: A2780; test: RF(Resistant factor) is determined from the ratio of IC50 of A2780 to the IC50 of CDDP cell lines
[9] = system: 41M; test: RF(Resistant factor) is determined from the ratio of IC50 of 41M to the IC50 of CDDP cell lines
[10] = system: CH1; test: RF(Resistant factor) is determined from the ratio of IC50 of CH1 to the IC50 of CDDP cell lines
[11] = system: A2780; test: Cytotoxic activity in a panel of Human ovarian tumor A2780 cell line after 96h of drug exposure; how it was run: as §1

Substance | IC50 [1] | IC50 [2] | IC50 [3] | IC50 [4] | IC50 [5] | IC50 [6] | IC50 [7] | RF [8] | RF [9] | RF [10] | IC50 [11]
CISPLATIN [listing 1 of 2 here] | 8000 nM | 540 nM | 6200 nM | 180 nM | 1450 nM | 1700 nM | 25000 nM |  |  |  | 
CISPLATIN [listing 2 of 2 here] |  |  |  |  |  |  |  | 11.7 | 3.1 | 8 | 
trans-[{PtCl(NH3)2}-mu-{NH2(CH2)6NH2}-cis-{PtCl2(NH3)}]Cl [listing 1 of 2 here] | 31000 nM and 17700 nM | 2500 nM and 2400 nM | 890 nM and 340 nM | 300 nM and 220 nM | 970 nM and 980 nM | 670 nM and 1300 nM | 24000 nM and 12500 nM |  |  |  | 280 nM and 66 nM
trans-[{PtCl(NH3)2}-mu-{NH2(CH2)6NH2}-cis-{PtCl2(NH3)}]Cl [listing 2 of 2 here] |  |  |  |  |  |  |  | 3.2 and 5.2 | 0.27 and 0.53 | 3.2 and 4.4 | 
trans-[{PtCl(NH3)2}-mu-{NH2(CH2)6NH2}-trans-{PtCl(NH3)2}] [listing 1 of 2 here] | 15300 nM and 87000 nM | 1900 nM and 7400 nM | 1200 nM and 4900 nM |  |  | 410 nM and 1800 nM | 11000 nM and 14000 nM |  |  |  | 66 nM and 250 nM
trans-[{PtCl(NH3)2}-mu-{NH2(CH2)6NH2}-trans-{PtCl(NH3)2}] [listing 2 of 2 here] |  |  |  |  |  |  |  | 18 and 19.6 | 0.21 and 0.24 | 3.3 and 2 | 
